Wee1 stabilizer: human Wee1 degradation inhibition, primary screen | hit rate 1.2% among 220,000 | reporter increase, % at 5 µM | HeLa Luc-Wee1K328M stability, luciferase luminescence; 100% = proteasome inhibitor MG132 effect;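 active means activation above the mean of all tested compounds plus 3 SD, set per screening run, cut at about 8.8% in these data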;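 further: cells exposed to compound for 20 h before luminescence read; 0% = DMSO alone and 100% = MG132 at 30 µM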
CHOP inhibitor: CHOP inhibition in unfolded protein response. CHO-K1 CHOP-promoter luciferase, tunicamycin-induced, 15-18 h. inhibition, % at 10 µM. hit rate 3.8% among 220,000;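 active means compounds that reduced the stress-induced luciferase reporter signal by more than about 70% of percent inhibition, limit read from the data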;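 further: 0% = tunicamycin plus vehicle and 100% = wells without tunicamycin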
Lmaj promast: reduces viability of Leishmania major promastigotes | resazurin fluorescence viability | inhibition, % at 10 µM | hit rate 9% among 200,000 | AID 1063;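 further: promastigotes grown with compound for 44 hours at 28 °C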
PKD1 kinase inh: inhibitors of human PKD1 kinase; PKD1 kinase fluorescence polarization assay; hit rate 0.056% among 200,000; inhibition, % (concentration not given with the values); Q15139
Target sequence (Q15139 whole entry, looked up): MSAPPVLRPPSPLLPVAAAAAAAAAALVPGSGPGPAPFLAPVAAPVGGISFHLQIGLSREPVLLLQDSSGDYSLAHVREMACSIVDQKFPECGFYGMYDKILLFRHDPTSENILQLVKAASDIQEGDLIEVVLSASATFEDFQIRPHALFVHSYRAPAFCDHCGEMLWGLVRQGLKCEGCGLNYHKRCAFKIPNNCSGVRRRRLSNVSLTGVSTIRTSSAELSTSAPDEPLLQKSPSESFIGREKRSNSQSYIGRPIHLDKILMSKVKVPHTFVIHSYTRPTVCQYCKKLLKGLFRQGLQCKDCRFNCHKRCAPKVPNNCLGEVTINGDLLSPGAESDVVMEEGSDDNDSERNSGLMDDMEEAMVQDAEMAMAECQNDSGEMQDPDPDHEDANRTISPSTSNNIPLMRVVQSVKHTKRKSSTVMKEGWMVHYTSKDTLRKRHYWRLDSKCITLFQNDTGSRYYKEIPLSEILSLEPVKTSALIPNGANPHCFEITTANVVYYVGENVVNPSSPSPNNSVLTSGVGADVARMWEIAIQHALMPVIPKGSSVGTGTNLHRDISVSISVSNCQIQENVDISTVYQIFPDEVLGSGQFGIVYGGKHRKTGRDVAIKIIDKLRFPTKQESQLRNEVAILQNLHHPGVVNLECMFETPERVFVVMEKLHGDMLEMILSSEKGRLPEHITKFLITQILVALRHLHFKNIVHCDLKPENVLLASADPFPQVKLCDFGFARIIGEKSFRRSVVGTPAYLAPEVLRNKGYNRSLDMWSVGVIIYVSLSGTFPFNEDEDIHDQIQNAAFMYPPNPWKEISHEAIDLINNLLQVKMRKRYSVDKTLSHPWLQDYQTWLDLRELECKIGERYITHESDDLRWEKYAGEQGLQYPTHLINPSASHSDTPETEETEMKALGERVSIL
Rad51 HR inh: Rad51 (human) homologous recombination inhibition; Q06609; hRad51 DNA strand exchange, fluorescence dequenching; inhibition, % at 10 µM; hit rate 0.085% among 200,000; AID 1385;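 active means inhibition above 40% at the single screening dose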;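 further: 0% = DMSO control wells and 100% = blanks with heterologous ssDNA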
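Test system – preformed human Rad51 ssDNA filaments · Reagent – Donor/quencher-labelled 47-bp dsDNA substrate · Incubation – 37 °C 15-min filament assembly, 30-min compound preincubation, 15-min exchange · Signal – FRET fluorescence dequenching, excitation 485 nm, emission 520 nm · Read-out – percent inhibition from fluorescence, normalised to plate control and blank means · Benchmarks – plate control and blank wells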
Arbovirus inh: antivirals against arbovirus infection; AID 1251; inhibition, % at 10 µM; arbovirus infection cell-based antiviral screen; hit rate 0.37% among 200,000; in the data active means inhibition above about 30%
Numbers without * were called inactive; . = not tested or not shown. A selection: hits, their analogues and other compounds. The true share with any hit is near 12%. Unless noted, no stated cut-off is given here; in the data, active means inhibition above about 50%; inactive means the rest.

SMILES	Wee1 stabilizer	CHOP inhibitor	Lmaj promast	PKD1 kinase inh	Rad51 HR inh	Arbovirus inh
CCN1CCN(CCCNC(=O)c2cc3cc4ccc(OC)cc4nc3o2)CC1	-4	.	100*	6	.	23
COc1cccc(OCC(O)CN2CCC(CN3C(=O)c4cccc5cccc(c45)C3=O)CC2)c1 (stereo unspecified)	-1	45	87*	2	38	-20
COC(=O)C1=C(Nc2ccc(C)cc2)C=C(C)C(C(=O)OC)C1c1ccc(OC)cc1 (stereo unspecified)	1	-9	37	5	2	-18
CCOc1cccc(N(C(=O)C2COc3ccccc3O2)C(C(=O)NC2CCCCC2)c2ccc(O)cc2)c1 (stereo unspecified)	-2	61	82*	-4	9	-6
Cn1nc(C(F)(F)F)c(CO)c1Sc1ccc(F)cc1	-2	19	-8	3	-17	7
O=C(O)CCNC(=O)/C(=C/C=C/c1ccccc1)NC(=O)c1ccccc1	3	74*	-2	-3	.	2
O=C(NC(=S)Nc1ccc(CN2CCOCC2)cc1)c1ccco1	10*	-9	.	.	3	.
COc1ccc(-c2nc(NC(=O)C3CCN(c4nc5ccccc5o4)CC3)sc2C)cc1	1	78*	79*	-3	-4	-1
Cc1ccc(-c2nc3ccccc3c(=O)n2NC(=S)N(C)C)cc1	2	-1	0	-5	11	-7
Cc1sc2ncnc(OCC(=O)NC3CCS(=O)(=O)C3)c2c1C (stereo unspecified)	-2	4	.	.	-7	.
COc1cccc2sc(Nc3nc4ccc(NC(C)=O)cc4s3)nc12	-1	-54	85*	-4	-7	2
COc1ccc(/C=C/C(=O)c2c(O)cc(C)oc2=O)c(OC)c1	0	-10	1	-11	-4	-5
CC(C)NC[C@H](O)COc1ccc(CC(N)=O)cc1	.	-10	.	.	.	.
CCCCNS(=O)(=O)c1ccc(NC(=O)C(Sc2ccccc2)c2ccccc2)cc1 (stereo unspecified)	3	36	79*	3	-9	-16
Cc1ccc(N2CCC(N3CCN(C4CCCCC4)C(CCO)C3)CC2)cc1 (stereo unspecified)	-4	7	53*	-10	-8	6
COc1cc(/C=N/Nc2nc(=O)[nH]nc2C)cc([N+](=O)[O-])c1O	-2	13	.	.	13	.
Cc1onc(-c2ccccc2)c1C(=O)N=C(N)c1ccc(C(F)(F)F)cc1	0	-16	.	.	-10	.
O=C(N/N=C\c1cn(-c2ccccc2)nc1-c1ccccc1)c1ccc(Br)o1	0	23	48	-3	.	-11
CC1=C(C(=O)Nc2cccnc2)C(c2cccnc2)n2nc(-c3cccs3)nc2N1 (stereo unspecified)	0	6	84*	6	-2	-1
Cc1nn(C)c(C)c1/C=C/C(=O)c1ccc(Cl)cc1Cl	2	43	32	5	2	6
O=C(COc1ccccc1)N/N=C/c1ccc(O[C@@H]2O[C@H](CO)[C@@H](O)[C@H](O)[C@H]2O)cc1	10*	8	49	-12	-1	6
Cc1ccc(-c2[nH]ncc2/C=C(\C#N)C(=O)NC2CCCCC2)cc1	-2	72*	35	-4	-3	-2
CC1=C(C(=O)OCc2ccc(C)cc2)C(c2ccc(O)c([N+](=O)[O-])c2)NC(=O)N1 (stereo unspecified)	-1	-7	-1	-3	0	27
O=C1CC(c2ccco2)CC(O)=C1C=Nc1cc(Cl)cc(Cl)c1 (stereo unspecified)	2	84*	-4	-6	-1	-1
O=C(NCCCN1CCOCC1)c1ccco1	-1	-4	-1	-9	21	5
SMILES	Wee1 stabilizer	CHOP inhibitor	Lmaj promast	PKD1 kinase inh	Rad51 HR inh	Arbovirus inh
O=C(Nc1ccccc1)C1=C[C@@H](c2ccccc2)C[C@@H](OCc2ccc(CO)cc2)O1	0	-16	30	-5	-3	-12
Cc1ccc(NC(=O)CSc2nc3ccccc3c(=O)n2CCCN2CCCCC2)cc1C	-3	2	100*	-2	-2	-32
COc1ccc(NC(=O)c2cccs2)cc1	-1	-12	2	-2	-1	-4
COc1cc(NC(=O)CSc2nnc(NC(C)C)s2)cc(OC)c1OC	0	12	-2	4	4	8
Cc1ccc(SCC2(O)CCN(S(=O)(=O)c3ccc(Cl)cc3)CC2)cc1	6	81*	3	-3	-2	-29
Cc1cc(C)c2nc(Cl)c(Cl)nc2c1	-3	-8	.	.	10	.
O/N=C/c1ccc2ccccc2c1	-4	1	-6	-4	4	-13

Source: PubChem BioAssay
